Screening data as filed in PubChem.
Only some compounds are listed: those with a hit (about 2.9% of all), similar ones and a draw of the others.
SENP8 block-1: blocks the human protease SENP8; Q96LD8; inhibition, % at 10 µM; 1.2% of 330,000 active; purified SENP8, Z-RLRGG-aminoluciferin cleavage, luminescence; AID 2540; in the data active = inhibition above about 50%
Target sequence (Q96LD8 whole entry, looked up): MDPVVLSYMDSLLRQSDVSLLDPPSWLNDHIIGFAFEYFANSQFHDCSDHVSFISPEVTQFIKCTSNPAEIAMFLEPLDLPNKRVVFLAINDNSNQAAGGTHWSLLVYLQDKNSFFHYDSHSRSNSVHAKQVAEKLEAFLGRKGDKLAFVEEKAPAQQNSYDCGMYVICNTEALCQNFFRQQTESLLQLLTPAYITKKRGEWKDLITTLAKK
SENP8 block-2: blocks human SENP8 cleavage of Nedd8 substrate. Q96LD8. recombinant SENP8, Nedd8 substrate fluorescence. inhibition, % at 20 µM. 0.64% of 360,000 active. AID 602440; in the data active = inhibition mostly above about 40%, no sharp cut-off; inactive = mostly below about 27%
SENP1 FRET inh: inhibitors of human SENP1 SUMO protease catalytic domain. 0.21% of 360,000 active. recombinant SENP1 catalytic domain, CyPet-SUMO1-YPet FRET cleavage. Q9P0U3. inhibition, % at 10 µM;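 active = inhibition at least 30% at 10 µM, raw YFP signal under a set limit, fluorescence ratio 0.5 to 1.5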;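 note: 0% = enzyme with DMSO and 100% = no enzyme wells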
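Material – human SENP1 catalytic domain · Input – SENP1 enzyme, 20 pM final · Compound dosing – single concentration of 10 µM compound, 0.5% DMSO final · Timing – enzyme reaction for 50 min at room temperature, dark · Measured by – FRET fluorescence in CFP and YFP emission channels · Control set – no-enzyme wells low, DMSO-plus-enzyme wells high control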
HSP90 refold inh: inhibitors of HSP90 luciferase refolding in rabbit reticulocyte lysate | luciferase refolding luminescence, 3 h | inhibition, % at 5.6 µM | 0.91% of 290,000 active;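 active = inhibition above the screen-wide mean plus 3 SD, computed separately per campaign, cut at about 16% in these data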;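 note: 0% = DMSO wells and 100% = 60 µM geldanamycin wells; inhibitors lower the luminescence because luciferase stays unfolded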
SENP6 block: inhibitors of human SENP6 protease | inhibition, % at 10 µM | Recombinant SENP6 catalytic domain, aminoluciferin luminescence | Q9GZR1 | AID 2599 | 1.8% of 330,000 active;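 active = inhibition above about 50% at the single tested dose, limit read from the data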;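 note: plate controls were DMSO wells with enzyme for no effect and DMSO wells lacking enzyme for full effect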
SENP7 inh: blocks the human protease SENP7. Q9BQF6. recombinant SENP7, Z-RLRGG-aminoluciferin luminescence, 40 min. inhibition, % at 5 µM. 1.5% of 330,000 active;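 active = inhibition above about 50% at the single test dose, limit read from the data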;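 note: plate controls were DMSO with enzyme for no effect and no enzyme buffer wells for full effect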
Target sequence (Q9BQF6 706-1050 limits assumed): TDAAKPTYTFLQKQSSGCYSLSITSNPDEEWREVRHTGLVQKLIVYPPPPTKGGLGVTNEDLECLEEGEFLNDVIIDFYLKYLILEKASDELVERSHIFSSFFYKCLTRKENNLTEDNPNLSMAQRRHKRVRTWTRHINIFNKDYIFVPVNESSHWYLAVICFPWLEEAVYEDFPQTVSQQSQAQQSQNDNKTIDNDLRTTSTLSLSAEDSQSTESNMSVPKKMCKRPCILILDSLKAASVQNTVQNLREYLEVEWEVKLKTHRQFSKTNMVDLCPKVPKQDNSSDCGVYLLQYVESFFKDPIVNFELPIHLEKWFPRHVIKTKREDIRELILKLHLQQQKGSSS
SENP8 confirm: confirmation of human SENP8 protease inhibitors | inhibition, % at 12.5 µM | 40% of 6,200 active | Recombinant SENP8, Z-RLRGG-aminoluciferin luminescence, 60 min | shares compounds with SENP7 inh | AID 488912;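 active = mean inhibition across replicates above about 50%, limit read from the data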
SENP6 confirm: human SENP6 inhibition, confirmed; inhibition, % at 12.5 µM; shares compounds with SENP7 inh; recombinant SENP6, Z-RLRGG-aminoluciferin luminescence; 58% of 6,200 active
SENP7 conf: human SENP7 inhibition, confirmed | shares compounds with SENP7 inh | recombinant SENP7, Z-RLRGG-aminoluciferin luminescence, 40 min | inhibition, % at 12.5 µM | 69% of 6,200 active | AID 488917
Casp3 SENP sel: selectivity test for SENP inhibitors: human caspase-3 inhibition; shares compounds with SENP7 inh; purified caspase-3, Z-DEVD-aminoluciferin luminescence, 60 min; inhibition, % at 12.5 µM; 60% of 6,200 active;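 active = mean inhibition above about 50%, limit read from the data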;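 note: plate controls were enzyme with DMSO for no effect and wells without caspase-3 for full effect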
Luc interf: interferes with luciferase luminescence in SENP counter-screen. shares compounds with SENP7 inh. Pre-incubated SENP8/Z-RLRGG-aminoluciferin, luciferase luminescence interference. inhibition, % at 12.5 µM. 39% of 6,200 active;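 active = mean inhibition above about 50% when retested at one dose, limit read from the data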;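 note: plate controls were DMSO wells with completed reaction for no effect and substrate without enzyme for full effect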
An asterisk follows results filed as active.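 Rule for the calls, unless noted: active = mean inhibition above about 50% in the one-dose retest (limit read from the data); inactive = the rest.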

For N#Cc1cccc(S(=O)(=O)NCCOc2ccccc2F)c1 the results were SENP8 block-1 -2, SENP8 block-2 10, SENP1 FRET inh -2, SENP6 block -13 and SENP7 inh 7.
O=C(CN1CCN(C(=O)CNC(=O)c2ccc3c(c2)OCO3)CC1)Nc1cccc(F)c1 was read as SENP8 block-1 -1, SENP8 block-2 9, SENP1 FRET inh 1, SENP6 block 7 and SENP7 inh -4.
For Cc1noc(N)c1C(=O)Nc1ccc(C(C)(C)C)cc1 the results were SENP8 block-1 69*, SENP8 block-2 14, SENP1 FRET inh 0, HSP90 refold inh 3, SENP6 block 29, SENP7 inh 86*, SENP8 confirm 14, SENP6 confirm 80*, SENP7 conf 96*, Casp3 SENP sel 80* and Luc interf 80*.
O=C(Nc1sc2c(c1C(=O)O)CCCC2)c1cccs1 was read as SENP8 block-1 85*, SENP8 block-2 -42, SENP1 FRET inh -1, HSP90 refold inh -2, SENP6 block 93*, SENP7 inh 56*, SENP8 confirm 3, SENP6 confirm 90*, SENP7 conf 98*, Casp3 SENP sel 86* and Luc interf 90*.
For CC(=Nc1ccc(C)c(C)c1)C1=C(O)CSC1=O the results were SENP8 block-1 22, SENP8 block-2 -18, SENP1 FRET inh -23, HSP90 refold inh 3, SENP6 block 54*, SENP7 inh 9, SENP8 confirm 58*, SENP6 confirm 56*, SENP7 conf 82*, Casp3 SENP sel 74* and Luc interf 64*.
Cc1ccc2nc(-c3cc(N)cc(N)c3)oc2c1 was read as SENP8 block-1 16, SENP8 block-2 -324, SENP1 FRET inh -23, HSP90 refold inh 15, SENP6 block 25 and SENP7 inh 11.
Screening COc1ccccc1-c1nnc(-c2ccc(C)cc2)o1 returned SENP8 block-1 30, SENP8 block-2 -40, SENP1 FRET inh 0, SENP6 block 55*, SENP7 inh 55*, SENP8 confirm 50*, SENP6 confirm 48, SENP7 conf 74*, Casp3 SENP sel 54* and Luc interf 56*.
CCCCCCCCCC(=O)N[C@@H]1c2cc(OC)c(OC)cc2C[C@H]1OCc1ccccc1 was read as SENP8 block-2 2, SENP1 FRET inh 3 and SENP7 inh 5.
For N#Cc1c(N)n(CCc2ccc(F)cc2)c2nc3ccccc3nc12 the results were SENP8 block-1 24, SENP8 block-2 -413, SENP1 FRET inh -30, HSP90 refold inh 5, SENP6 block 62*, SENP7 inh 15, SENP8 confirm -17, SENP6 confirm 0, SENP7 conf 4, Casp3 SENP sel -1 and Luc interf -2.
For COc1cc2nc(N3CCN(C(=O)OCc4ccccc4)[C@H](C(=O)NC(C)(C)C)C3)nc(N)c2cc1OC the results were SENP8 block-1 4, SENP8 block-2 -389, SENP1 FRET inh -1, SENP6 block -2 and SENP7 inh 0.
`O=C(CSCc1ccc(F)cc1)Nc1ccccc1` gave SENP8 block-1 3, SENP8 block-2 4, SENP1 FRET inh 0, HSP90 refold inh 0, SENP6 block -4, SENP7 inh 65*, SENP8 confirm 7, SENP6 confirm 6, SENP7 conf 0, Casp3 SENP sel -3 and Luc interf -2.
`O=[N+]([O-])c1ccc(O)c(/C=N/Nc2ncnc3c2cnn3-c2ccccc2)c1` gave SENP8 block-1 93*, SENP8 block-2 14, SENP1 FRET inh -54, HSP90 refold inh -2, SENP6 block 90*, SENP7 inh 93*, SENP8 confirm 87*, SENP6 confirm 91*, SENP7 conf 100*, Casp3 SENP sel 43 and Luc interf 3.
O=C(Nc1ccc(Cl)cc1[N+](=O)[O-])c1ccc2c(c1)OCCO2 was read as SENP8 block-1 -16, SENP8 block-2 9, SENP1 FRET inh 3, HSP90 refold inh 1, SENP6 block 17, SENP7 inh 64*, SENP8 confirm 15, SENP6 confirm 10, SENP7 conf 8, Casp3 SENP sel 6 and Luc interf -5.
`Cc1c(NS(=O)(=O)c2cccs2)cccc1-c1nc2cccnc2s1` gave SENP8 block-1 -1, SENP8 block-2 -136, SENP1 FRET inh -3, HSP90 refold inh -1, SENP6 block 9 and SENP7 inh -9.
Cn1c(NC(=O)c2ccc(F)cc2)nc2ccccc21 was read as SENP8 block-1 65*, SENP8 block-2 -36, SENP1 FRET inh 1, HSP90 refold inh 0, SENP6 block 80*, SENP7 inh 78*, SENP8 confirm 46, SENP6 confirm 75*, SENP7 conf 95*, Casp3 SENP sel 86* and Luc interf 17.
For CCc1nnc(NC(=O)c2ccc(COc3ccccc3Cl)o2)s1 the results were SENP8 block-1 1, SENP8 block-2 8, SENP1 FRET inh 2, HSP90 refold inh -3, SENP6 block -14 and SENP7 inh -4.
For Cc1ccccc1-c1nc(-c2cccnc2)no1 the results were SENP8 block-1 36, SENP8 block-2 7, SENP1 FRET inh 2, HSP90 refold inh 5, SENP6 block 60*, SENP7 inh 53*, SENP8 confirm 25, SENP6 confirm 60*, SENP7 conf 84*, Casp3 SENP sel 67* and Luc interf 31.
`Cc1cc(N/C=C/C(=O)c2ccccc2)ccc1Br` gave SENP8 block-1 62*, SENP8 block-2 -230, SENP1 FRET inh -84, HSP90 refold inh 2, SENP6 block 67*, SENP7 inh 80*, SENP8 confirm 24, SENP6 confirm 16, SENP7 conf 7, Casp3 SENP sel 38 and Luc interf 1.
`COc1cc(NC(=O)c2ccccc2)c(OC)cc1NC(=O)Cc1ccc(C)cc1` gave SENP8 block-1 6, SENP8 block-2 4, SENP1 FRET inh -1, HSP90 refold inh 0, SENP6 block 8 and SENP7 inh 4.
COC(=O)C(C)Oc1cc(C)ccc1COc1ccc(-n2nc(C)n(C(F)F)c2=O)cc1 (centres undefined) was read as SENP8 block-1 -2, SENP8 block-2 8, SENP1 FRET inh 0, SENP6 block -8 and SENP7 inh -4.
